Measurements taken from ChEMBL document CHEMBL3120131, “Lipoxygenase inhibitors derived from marine macroalgae” (Bioorg Med Chem Lett, 2014).

Columns and labels:
[1] = biological target: T1, Seed linoleate 9S-lipoxygenase (Glycine max, UniProt P24095); assay: (§1) Inhibition of soybean lipoxygenase
T1 sequence (P24095 whole entry): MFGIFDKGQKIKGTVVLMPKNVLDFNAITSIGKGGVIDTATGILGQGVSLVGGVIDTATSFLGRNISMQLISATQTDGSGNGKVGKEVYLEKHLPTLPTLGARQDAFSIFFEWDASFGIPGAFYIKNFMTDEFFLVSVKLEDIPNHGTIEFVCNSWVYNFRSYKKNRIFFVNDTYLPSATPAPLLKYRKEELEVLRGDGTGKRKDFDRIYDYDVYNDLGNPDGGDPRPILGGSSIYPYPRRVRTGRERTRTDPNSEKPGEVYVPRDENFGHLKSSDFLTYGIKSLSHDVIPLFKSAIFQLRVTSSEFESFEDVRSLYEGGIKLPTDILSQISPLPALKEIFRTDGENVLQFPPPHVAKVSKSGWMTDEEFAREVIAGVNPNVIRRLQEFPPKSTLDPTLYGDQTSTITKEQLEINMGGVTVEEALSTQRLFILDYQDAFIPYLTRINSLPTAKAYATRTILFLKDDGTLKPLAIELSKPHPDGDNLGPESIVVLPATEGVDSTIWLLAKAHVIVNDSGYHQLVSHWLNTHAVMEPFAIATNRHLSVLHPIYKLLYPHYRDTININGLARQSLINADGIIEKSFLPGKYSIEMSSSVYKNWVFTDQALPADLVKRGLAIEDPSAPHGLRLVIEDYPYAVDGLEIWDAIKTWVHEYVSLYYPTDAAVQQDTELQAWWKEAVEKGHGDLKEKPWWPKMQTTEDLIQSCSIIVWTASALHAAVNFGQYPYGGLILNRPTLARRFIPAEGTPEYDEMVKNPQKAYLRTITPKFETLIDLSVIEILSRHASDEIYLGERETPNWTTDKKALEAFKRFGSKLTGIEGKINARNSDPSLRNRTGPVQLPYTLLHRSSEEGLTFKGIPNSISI
Procedure, shortened: (§2)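 Soybean LOX (0.4 mg/mL stock in 100 mM borate, pH 9.0) and methanol-dissolved sample were pre-incubated 5 min at 27.5°C in 20 mM 3-dimethylaminobenzoic acid/borate pH 9.0. Argon-flushed substrate was added and the mixture held 5 min at 27.5°C. Stopped with MBTH–hemoglobin in phosphate pH 5.0; after 5 min, 1% SDS was added and A598 compared against control.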

[2] = biological target: T2, Seed linoleate 9S-lipoxygenase (Glycine max) (UniProt P24095); assay: Inhibition of soybean lipoxygenase at 100 uM; procedure, shortened: as §2
T2 sequence (whole entry): T1 sequence (P24095 whole entry)

[3] = biological target: T2, Seed linoleate 9S-lipoxygenase (Glycine max); assay: as §1; procedure, shortened: as §2

Row | IC50 [1] [µM] | inhibition [2] [%] | inhibition [3] | Structure (SMILES)
1 | 400 | 12.7 | – | CC(Cc1ccc(O)c(O)c1)C(C)Cc1ccc(O)c(O)c1 (stereo not given) [NORDIHYDROGUAIARETIC ACID]
2 | – | 6.5 | – | C=Cc1c(C)c2cc3nc(c4c5[nH]c(cc6nc(cc1[nH]2)C(C)=C6CC)c(C)c5C(=O)[C@@H]4C(=O)OC)[C@@H](CCC(=O)O)[C@@H]3C
3 | 5 | – | Dose-dependent effect | C=CCCC/C=C\C/C=C\C/C=C\C/C=C\C/C=C\CC
4 | 40 | – | Dose-dependent effect | C=CCCC/C=C\C/C=C\C/C=C\C/C=C\CCCCC
5 | – | 37.6 | – | C=Cc1c(C)c2cc3nc(c4c5[nH]c(cc6nc(cc1[nH]2)C(C)=C6CC)c(C)c5C(=O)[C@@H]4C(=O)OC)[C@@H](CCC(=O)OC/C=C(\C)CCC[C@H](C)CCC[C@H](C)CCCC(C)C)[C@@H]3C
6 | – | 15 | – | C=Cc1c(C)c2cc3nc(c4c5[nH]c(cc6nc(cc1[nH]2)C(C)=C6CC)c(C)c5C(=O)C4)[C@@H](CCC(=O)O)[C@@H]3C
7 | – | 29.4 | – | C=Cc1c(C)c2cc3nc(c4c5[nH]c(cc6nc(cc1[nH]2)C(C)=C6CC)c(C)c5C(=O)C4)[C@@H](CCC(=O)OC/C=C(\C)CCC[C@H](C)CCC[C@H](C)CCCC(C)C)[C@@H]3C
